From publication PMC10725268 (CPT: Pharmacometrics & Systems Pharmacology, 2023)
Each block holds one compound with its values, some of them ahead of it. Where a SMILES comes first, the peptide text is derived from it. Bridges are numbered along the chain shown (N, C = ends). [ ]: non-standard residue; d: D form. The star is where a group is joined. Heptanoyl(6-Me) = CC(C)CCCCC(=O)*; X1 = CC[C@H](C)CCCCC(=O)*; Dab = NCC[C@H](N)C(=O)O

Legend:
patients receiving PMB = conditions: cited from earlier work
[1] = Steady-state plasma concentrations of PMB; format: in vivo; conditions: human, iv
Method in brief: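 Blood drawn after ≥48 h of dosing; peak taken immediately after infusion end. Samples centrifuged 885 g, 10 min; supernatant stored −80°C. PMB1 and PMB2 measured by UPLC-MS/MS on a C18 column (2.6 μm, 3.0 × 50 mm), 40°C, 0.3 ml/min. Gradient: 0.1% formic acid in water versus acetonitrile. Total PMB is the sum of PMB1 and PMB2.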

critically ill patients [2] = format: in vivo, human
Method in brief: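 Intravenous dosing: 2.5 mg/kg loading dose (not all patients), then 2.5–3 mg/kg/day in two divided doses. After ≥48 h, mid-interval plasma concentration was sampled 6 h post-dose. Variables with p < 0.05 in univariate logistic regression entered forward-stepwise multivariate regression, with fit checked by Hosmer–Lemeshow. ROC cutoff was taken at the maximum Youden index. AKI probability came from a logistic equation on C1/2t.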

critically ill patients [3] = experiment: Clinical outcome during intravenous PMB treatment; format: in vivo, human
Method in brief: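 Single-centre ICU cohort, August 2020–July 2022: adults on intravenous PMB for ≥2 days with MDR Gram-negative infection. Excluded: baseline creatinine >1.5 mg/dl, prior renal replacement, or a changed maintenance dose. Prognosis and adverse events were taken from hospital records. AKI and non-AKI groups were compared by chi-square or Fisher's exact test.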

critically ill patients [4] = experiment: PMB-induced acute kidney injury; format: in vivo, human
Method in brief: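 ICU adults (>18 years) with MDR Gram-negative infection, given intravenous PMB (sulfate) for ≥2 days with plasma monitoring. Excluded: baseline serum creatinine >1.5 mg/dl or prior renal replacement. AKI (KDIGO) was a serum creatinine rise ≥0.3 mg/dl within 48 h, >1.5-fold within 7 days, or urine output <0.5 ml/kg/h for >6 h.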

[5] = Estimation of PMB AUC0-24 from timed steady-state plasma concentrations; format: in vivo, human; conditions: mean ± SD; for AUC(0-t): human, iv, AUC0–24, trapezoidal area
[6] = one-compartment model, AKI (n = 30)
[7] = one-compartment model, Non-AKI (n = 25)
[8] = one-compartment model, Overall (n = 55)

SMILES: CC[C@H](C)CCCCC(=O)N[C@@H](CCN)C(=O)N[C@H](C(=O)N[C@@H](CCN)C(=O)N[C@H]1CCNC(=O)[C@H]([C@@H](C)O)NC(=O)[C@H](CCN)NC(=O)[C@H](CCN)NC(=O)[C@H](CC(C)C)NC(=O)[C@@H](Cc2ccccc2)NC(=O)[C@H](CCN)NC1=O)[C@@H](C)O [PMB1, polymyxin B1] (X1-[Dab]T[Dab][Dab][Dab][dF]L[Dab][Dab]T; lactam 4-C)
peak concentration above which the probability of AKI would be >50% (patients receiving PMB; ref 17 (Deng et al.)): > 5.23 µg/mL

Cmax [1]: 1000 ng/mL
SMILES: CC(C)CCCCC(=O)N[C@@H](CCN)C(=O)N[C@H](C(=O)N[C@@H](CCN)C(=O)N[C@H]1CCNC(=O)[C@H]([C@@H](C)O)NC(=O)[C@H](CCN)NC(=O)[C@H](CCN)NC(=O)[C@H](CC(C)C)NC(=O)[C@@H](Cc2ccccc2)NC(=O)[C@H](CCN)NC1=O)[C@@H](C)O [PMB2, polymyxin B2] ({Heptanoyl(6-Me)}-[Dab]T[Dab][Dab][Dab][dF]L[Dab][Dab]T; lactam 4-C)

SMILES: CC[C@H](C)CCCCC(=O)N[C@@H](CCN)C(=O)N[C@H](C(=O)N[C@@H](CCN)C(=O)N[C@H]1CCNC(=O)[C@H]([C@@H](C)O)NC(=O)[C@H](CCN)NC(=O)[C@H](CCN)NC(=O)[C@H](CC(C)C)NC(=O)[C@@H](Cc2ccccc2)NC(=O)[C@H](CCN)NC1=O)[C@@H](C)O [PMB, polymyxin B] (X1-[Dab]T[Dab][Dab][Dab][dF]L[Dab][Dab]T; lactam 4-C)
optimal cutoff value of C1/2t for predicting PMB-induced AKI (critically ill patients [2]; ROC curve, Youden index, p = 0.002, 66.7% sensitivity, 72% specificity): 3.47 µg/mL
C1/2t at which the probability of AKI was >50% (critically ill patients [2]; univariate logistic regression, Equation 5): ≥ 3.24 mg/L
30-day mortality rate (critically ill patients [3]; AKI group): 46.7%
30-day mortality rate (critically ill patients [3]; non-AKI group): 20%
overall AKI incidence (critically ill patients [4]; 30 of 55 patients on intravenous PMB, KDIGO definition): 54.5%
patients who developed AKI on Day 3 (critically ill patients [4]; after PMB administration): 13.3%
patients who developed AKI within 7 days (critically ill patients [4]; share of the AKI group (n = 30)): 46.7%
trough concentration limit suggested to reduce the risk of AKI (patients receiving PMB; ref 16 (Han et al.)): < 3.13 mg/L
nephrotoxicity compared with colistin (patients receiving PMB; systematic review and meta-analysis): lower nephrotoxicity than colistin
AUC(0-t) ([5]; based on Cmin(B) and Cmax(B), AKI (n = 30)): 128 ± 36.2 µg·h/mL
AUC(0-t) ([5]; based on Cmin(B) and Cmax(B), Non-AKI (n = 25)): 102 ± 30.9 µg·h/mL
AUC(0-t) ([5]; based on Cmin(B) and Cmax(B), Overall (n = 55)): 116 ± 36 µg·h/mL
AUC(0-t) ([5]; based on Cmin(B), C1/2t(B), and Cmax(B), AKI (n = 30)): 110 ± 31.3 µg·h/mL
AUC(0-t) ([5]; based on Cmin(B), C1/2t(B), and Cmax(B), Non-AKI (n = 25)): 85.4 ± 24.4 µg·h/mL
AUC(0-t) ([5]; based on Cmin(B), C1/2t(B), and Cmax(B), Overall (n = 55)): 99.1 ± 30.8 µg·h/mL
AUC0–24, first-order pharmacokinetic equation, based on C1/2t(B) and Cmax(B) (AUC1/2t,max) [5, 6]: 103.7 ± 31.2 µg·h/mL
AUC0–24, first-order pharmacokinetic equation, based on Cmin(B) and C1/2t(B) [5, 6]: 100.7 ± 34.8 µg·h/mL
AUC0–24, first-order pharmacokinetic equation, based on Cmin(B) and Cmax(B) [5, 6]: 115.7 ± 35.1 µg·h/mL
AUC0–24, first-order pharmacokinetic equation, based on Cmin(B) and C1/2t(B) [5, 7]: 72.8 ± 21.2 µg·h/mL
AUC0–24, first-order pharmacokinetic equation, based on Cmin(B) and Cmax(B) [5, 7]: 90.2 ± 28.4 µg·h/mL
AUC0–24, first-order pharmacokinetic equation, based on Cmin(B) and C1/2t(B) [5, 8]: 88.1 ± 32.3 µg·h/mL
AUC0–24, first-order pharmacokinetic equation, based on Cmin(B) and Cmax(B) [5, 8]: 104.1 ± 34.4 µg·h/mL
